Type in all cases: functional, cell-based
In one experiment the test system is SW-620. In words: Antiproliferative activity against human SW620 cells at 10 uM incubated for 48 hrs by sulforhodamine B assay. In outline: (§1)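 Run by the NCI Developmental Therapeutics Program (Division of Cancer Treatment and Diagnosis) as part of the NCI60 human tumour cell line panel. Each compound was tested in vitro at a single dose of 10 μM, and the data are reported as one-dose mean graphs across the panel.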
For orientation: In SRB staining, fixed cells bind dye roughly in proportion to their protein.

The next experiment concerns ACHN. Kind of experiment: Antiproliferative activity against human ACHN cells at 10 uM incubated for 48 hrs by sulforhodamine B assay. In outline: (§2)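 Run by the NCI Developmental Therapeutics Program (Division of Cancer Treatment and Diagnosis) as part of the NCI60 human tumour cell line panel screen. Each compound was tested at a single dose of 10 μM. Results are reported as one-dose mean graphs.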

The subject of another experiment is NCI-H23. Kind of experiment: Antiproliferative activity against human NCI-H23 cells at 10 uM incubated for 48 hrs by sulforhodamine B assay. In outline:
as §2

The test system of a further experiment is U-251. In words: Antiproliferative activity against human U251 cells at 10 uM incubated for 48 hrs by sulforhodamine B assay. In a few lines:
as §1

A further experiment has as its system 786-0. Kind of experiment: Antiproliferative activity against human 786-0 cells at 10 uM incubated for 48 hrs by sulforhodamine B assay. In a few lines: as §2
For the next experiment, the system named is SK-MEL-2. Kind of experiment: Antiproliferative activity against human SK-MEL-2 cells at 10 uM incubated for 48 hrs by sulforhodamine B assay. In a few lines:
as §2

The next experiment deals with MCF7. In words: Antiproliferative activity against human MCF7 cells at 10 uM incubated for 48 hrs by sulforhodamine B assay. In outline:
as §2

The next experiment concerns TK-10. In words: Antiproliferative activity against human TK10 cells at 10 uM incubated for 48 hrs by sulforhodamine B assay. In outline:
as §1

A further experiment has as its system MDA-MB-231. Kind of experiment: Antiproliferative activity against human MDA-MB-231 cells at 10 uM incubated for 48 hrs by sulforhodamine B assay. In outline: as §2
The subject of a further experiment is OVCAR-5. Kind of experiment: Antiproliferative activity against human OVCAR5 cells at 10 uM incubated for 48 hrs by sulforhodamine B assay. In outline:
as §2

Another experiment deals with EKVX. In words: Antiproliferative activity against human EKVX cells at 10 uM incubated for 48 hrs by sulforhodamine B assay. In a few lines: as §2
Another experiment relates to OVCAR-4. Kind of experiment: Antiproliferative activity against human OVCAR4 cells at 10 uM incubated for 48 hrs by sulforhodamine B assay. In outline:
as §2

In the next experiment the test system is SN12C. In words: Antiproliferative activity against human SN12C cells at 10 uM incubated for 48 hrs by sulforhodamine B assay. In outline: as §2
Another experiment deals with HOP-62. In words: Antiproliferative activity against human HOP62 cells at 10 uM incubated for 48 hrs by sulforhodamine B assay. In outline: as §2
The subject of the next experiment is NCI/ADR-RES. In words: Antiproliferative activity against human NCI/ADR-RES cells at 10 uM incubated for 48 hrs by sulforhodamine B assay. In a few lines: as §2
In the next experiment the test system is HCT-116. Kind of experiment: Antiproliferative activity against human HCT116 cells at 10 uM incubated for 48 hrs by sulforhodamine B assay. In outline:
as §2

Active and inactive are the calls of the source. No cut-off for these calls is given here.

Regarding `O=C1C[C@H]2O[C@H]([C@H](O)c3ccccc3)[C@H](O)[C@H]2O1`, the outcome with SW-620, in the experiment on ACHN, with NCI-H23, in the experiment on U-251, in the experiment with 786-0 and with SK-MEL-2 was Active. Further, the outcome in the experiment with MCF7, with TK-10, in the experiment on MDA-MB-231, in the experiment with OVCAR-5, with EKVX and in the experiment on OVCAR-4 was Active. For the same compound, the outcome in the experiment with SN12C, in the experiment with HOP-62, in the experiment with NCI/ADR-RES and in the experiment with HCT-116 was Active.
On to `CC(=O)O[C@H](C)[C@H]1O[C@H]2CC(=O)O[C@H]2[C@@H]1O`, for which the outcome with SW-620, in the experiment with ACHN, in the experiment with NCI-H23, with U-251, in the experiment with 786-0 and with SK-MEL-2 was inactive. Moreover, the outcome with MCF7, in the experiment with TK-10, in the experiment on MDA-MB-231, in the experiment with OVCAR-5, in the experiment with EKVX and in the experiment with OVCAR-4 was inactive. Moreover, the outcome with SN12C, with HOP-62, with NCI/ADR-RES and in the experiment on HCT-116 was inactive.
On to `CC(=O)O[C@H](C)[C@@H]1O[C@@H]2CC(=O)O[C@@H]2[C@H]1O`, for which the outcome with SW-620, in the experiment on ACHN, in the experiment on NCI-H23, with U-251, in the experiment with 786-0 and in the experiment on SK-MEL-2 was inactive. Moreover, the result with MCF7, with TK-10, with MDA-MB-231, with OVCAR-5, in the experiment with EKVX and in the experiment with OVCAR-4 was inactive. For the same compound, the result in the experiment on SN12C, in the experiment with HOP-62, in the experiment on NCI/ADR-RES and in the experiment with HCT-116 was inactive.
As to `O=C1C[C@H]2O[C@H]([C@@H](O)c3ccccc3)[C@H](O)[C@H]2O1`, the result with SW-620, in the experiment on ACHN, with NCI-H23, in the experiment on U-251, in the experiment with 786-0 and in the experiment with SK-MEL-2 was Active. Moreover, the outcome in the experiment with MCF7, with TK-10, with MDA-MB-231, with OVCAR-5, with EKVX and in the experiment with OVCAR-4 was Active. For the same compound, the outcome in the experiment with SN12C, in the experiment on HOP-62, in the experiment on NCI/ADR-RES and in the experiment on HCT-116 was Active.
Regarding `CC(=O)O[C@@H](C)[C@H]1O[C@H]2CC(=O)O[C@H]2[C@@H]1O`, the result with SW-620, with ACHN, with NCI-H23, in the experiment on U-251, in the experiment with 786-0 and in the experiment with SK-MEL-2 was inactive. The result with MCF7, in the experiment on TK-10, with MDA-MB-231, with OVCAR-5, in the experiment on EKVX and with OVCAR-4 was inactive. The outcome in the experiment with SN12C, with HOP-62, in the experiment on NCI/ADR-RES and in the experiment on HCT-116 was inactive.
For `CC(=O)O[C@@H](C)[C@@H]1O[C@@H]2CC(=O)O[C@@H]2[C@H]1O`, the result with SW-620, with ACHN, in the experiment with NCI-H23, in the experiment with U-251, with 786-0 and with SK-MEL-2 was inactive. The result with MCF7, in the experiment with TK-10, with MDA-MB-231, in the experiment with OVCAR-5, in the experiment with EKVX and with OVCAR-4 was inactive. In addition, the outcome with SN12C, with HOP-62, with NCI/ADR-RES and in the experiment on HCT-116 was inactive.
For the compound `O=C(/C=C/c1ccccc1)O[C@H](c1ccccc1)[C@@H]1O[C@@H]2CC(=O)O[C@@H]2[C@H]1O`, the result in the experiment on SW-620, with ACHN, with NCI-H23, with U-251, with 786-0 and in the experiment with SK-MEL-2 was Active. The outcome in the experiment with MCF7, with TK-10, in the experiment with MDA-MB-231, with OVCAR-5, in the experiment on EKVX and with OVCAR-4 was Active. The outcome with SN12C, with HOP-62, with NCI/ADR-RES and in the experiment with HCT-116 was Active.
